ChEMBL document CHEMBL4371029, “Design, synthesis and evaluation of N2,N4-diaminoquinazoline based inhibitors of phosphodiesterase type 5” (Bioorg Med Chem Lett, 2019)
Converted amounts (≈) assume the structure as drawn.

Key:
[1] = molecular target: cGMP-specific 3',5'-cyclic phosphodiesterase (Rattus norvegicus, UniProt O54735); test: Inhibition of rat lung PDE5 using [3H]cGMP as substrate measured after 10 mins by scintillation counting method
[2] = Equilibrium solubility of the compound in pH 7.4 phosphate buffer saline at 1 mg sonicated for 1 hr followed by 6 hrs incubation by shake flask method; format: physicochemical; conditions: phosphate buffered saline
[3] = Selectivity index, ratio of IC50 for human A549 cells to IC50 for rat lung PDE5
[4] = Selectivity index, ratio of IC50 for histone activated chicken PDE6 to IC50 for rat lung PDE5
[5] = Inhibition of histone activated chicken PDE6 using [3H]cGMP as substrate measured after 10 mins by scintillation counting method; design: species or system Gallus gallus
In short: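 Radioactive enzyme assay adapted from Sonnenburg et al. IC50 is the concentration giving 50% enzyme inhibition. Percent inhibition at the highest concentration tested is also recorded.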

A549 = test: Cytotoxicity against human A549 cells after 72 hrs by MTT assay; format: cell-based; conditions: A549, 72 h
In short: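 A549 adenocarcinomic human alveolar basal epithelial cells (ATCC CCL-185). Viability read by MTT; result expressed as IC50.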

Artery = test: Vasorelaxant activity in Wistar rat endothelium intact pulmonary artery rings assessed as inhibition of phenylephrine-induced contraction; format: functional, tissue-based

IC50 [1] | solubility thermodynamic at 6 h [2] | Ratio IC50 [4] | IC50 [5] | EC50 (Artery) | Compound | Ratio IC50 [3] | IC50 (A549)
443 nM |  |  |  |  | COc1cccc(CNc2nc(Nc3cccc(S(N)(=O)=O)c3)nc3cc(OC)c(OC)cc23)c1 |  | 
555 nM |  |  |  |  | COc1cc2nc(Nc3cccc(S(N)(=O)=O)c3)nc(NCc3cccs3)c2cc1OC |  | 
116 nM | 380 µM (≈ 150 µg/mL) | 1.64 | 190 nM |  | NS(=O)(=O)c1cccc(Nc2nc(NCc3ccco3)c3ccccc3n2)c1 | 232 | 26900 nM
1440 nM |  |  |  |  | c1ccc(Nc2nc(NCc3cccs3)c3ccccc3n2)cc1 |  | 
3710 nM |  |  |  |  | Cc1cc(Nc2nc(Nc3cccc(S(N)(=O)=O)c3)nc3ccccc23)n[nH]1 |  | 
1260 nM |  |  |  |  | CN(C)S(=O)(=O)c1ccc(Nc2nc(NCc3ccccc3)c3ccccc3n2)cc1 |  | 
1380 nM | 410 µM (≈ 134 µg/mL) | 0.65 | 890 nM |  | c1ccc(CNc2nc(Nc3ccccc3)nc3ccccc23)cc1 | 9 | 12300 nM
89 nM | 340 µM (≈ 140 µg/mL) | 4.04 | 360 nM | 2280 nM | NS(=O)(=O)c1cccc(Nc2nc(NCc3cccs3)c3ccccc3n2)c1 | 169 | 15000 nM
350 nM |  |  |  |  | COc1cccc(CNc2nc(Nc3cccc(S(N)(=O)=O)c3)nc3ccccc23)c1 |  | 
946 nM |  |  |  |  | NS(=O)(=O)c1ccc(Nc2nc(NCc3ccccc3)c3ccccc3n2)cc1 |  | 
514 nM | 480 µM (≈ 200 µg/mL) | 1.19 | 610 nM |  | c1csc(CNc2nc(Nc3ccc(N4CCOCC4)cc3)nc3ccccc23)c1 | 22 | 11400 nM
218 nM |  |  |  |  | COc1cc2nc(Nc3cccc(S(N)(=O)=O)c3)nc(NCc3ccccc3)c2cc1OC |  | 
525 nM | 600 µM (≈ 247 µg/mL) | 0.86 | 450 nM |  | c1ccc(CNc2nc(Nc3ccc(N4CCOCC4)cc3)nc3ccccc23)cc1 | 23 | 12100 nM
> 10000 nM |  |  | 33500 nM |  | Clc1cnc(Nc2ccccc2)nc1NCc1ccccc1 |  | 
177 nM |  |  |  |  | NC(=O)c1ccc(Nc2nc(NCc3cccs3)c3ccccc3n2)cc1 |  | 
290 nM |  |  |  |  | NC(=O)c1cccc(Nc2nc(NCc3cccs3)c3ccccc3n2)c1 |  | 
284 nM |  |  |  |  | COc1cc2nc(Nc3cccc(S(N)(=O)=O)c3)nc(NCc3ccco3)c2cc1OC |  | 
 |  |  | 13 nM | 140 nM | CCCc1nn(C)c2c(=O)[nH]c(-c3cc(S(=O)(=O)N4CCN(C)CC4)ccc3OCC)nc12 |  | 
224 nM |  |  |  |  | NS(=O)(=O)c1ccc(Nc2nc(NCc3cccs3)c3ccccc3n2)cc1 |  | 
72 nM | 1370 µM (≈ 556 µg/mL) | 4.61 | 332 nM | 1630 nM | NS(=O)(=O)c1cccc(Nc2nc(NCc3ccccc3)c3ccccc3n2)c1 | 155 | 11200 nM
775 nM |  |  |  |  | O=C(Nc1ccccc1)Nc1ccc(Nc2nc(NCc3cccs3)c3ccccc3n2)cc1 |  | 
